Experimental data: ChEMBL document CHEMBL1134406, “Azepanone-based inhibitors of human and rat cathepsin K” (J Med Chem, 2001)

Experiments:
Cathepsin K [1] = molecular target: T1, Cathepsin K (Homo sapiens, UniProt P43235); experiment: Inhibition of Human cathepsin K
T1 sequence (P43235 whole entry): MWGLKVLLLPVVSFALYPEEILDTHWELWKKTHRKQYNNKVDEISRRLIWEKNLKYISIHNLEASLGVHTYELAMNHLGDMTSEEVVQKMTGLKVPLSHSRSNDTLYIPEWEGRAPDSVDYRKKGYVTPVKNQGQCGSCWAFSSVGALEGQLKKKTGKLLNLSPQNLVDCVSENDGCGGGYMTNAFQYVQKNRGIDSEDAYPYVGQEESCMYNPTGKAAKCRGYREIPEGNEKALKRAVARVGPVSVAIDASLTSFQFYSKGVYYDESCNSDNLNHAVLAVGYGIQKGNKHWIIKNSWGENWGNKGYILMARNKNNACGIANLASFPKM

[2] = plasma clearance in male Sprague-Dawley rat; format: ADME, organism-based
Method in brief: (§1)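 Crossover in rats over 2 study days, 2 days apart: 30-min IV infusion on day 1, oral bolus gavage in the same animals on day 2. Blood taken from lateral tail vein, plasma by centrifugation, drug quantified by LC/MS/MS (LLOQ 5–10 ng/mL). PK parameters from plasma concentration–time data by standard analysis.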

[3] = volume distribution in male Sprague-Dawley rat; format: ADME, organism-based; conditions: in vivo, read-out: Vdss; method in brief: as §1
[4] = half life period in male Sprague-Dawley rat; format: ADME, organism-based; conditions: in vivo; method in brief: as §1
[5] = Bioavailability in rat (Sprague-Dawley) (male); format: ADME, organism-based; conditions: in vivo; method in brief: as §1
Cathepsin S = Cathepsin S (Homo sapiens, UniProt P25774); experiment: Inhibitory activity against Human cathepsin S
Procathepsin L = Procathepsin L (Homo sapiens, UniProt P07711); experiment: Inhibitory activity against Human cathepsin L
Cathepsin B = Cathepsin B (Homo sapiens, UniProt P07858); experiment: Inhibitory activity against Human cathepsin B
[6] = Volume of distribution in male Sprague-Dawley rat; format: ADME, organism-based; conditions: in vivo, read-out: Vdss; method in brief: as §1
Cathepsin K [7] = molecular target: T2, Cathepsin K (Rattus norvegicus, UniProt O35186); experiment: Inhibitory activity against Rat cathepsin K
T2 sequence (O35186 whole entry): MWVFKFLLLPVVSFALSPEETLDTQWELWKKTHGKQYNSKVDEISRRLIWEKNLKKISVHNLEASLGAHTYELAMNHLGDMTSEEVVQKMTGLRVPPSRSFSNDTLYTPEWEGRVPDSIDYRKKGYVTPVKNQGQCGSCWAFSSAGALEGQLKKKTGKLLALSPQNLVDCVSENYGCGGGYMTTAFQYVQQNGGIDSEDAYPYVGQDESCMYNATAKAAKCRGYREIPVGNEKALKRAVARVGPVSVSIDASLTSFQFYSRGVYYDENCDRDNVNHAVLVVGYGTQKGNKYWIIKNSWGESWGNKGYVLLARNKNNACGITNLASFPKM

Cathepsin K [8] = molecular target: T1, Cathepsin K; experiment: In vitro IC50 value was measured using in situ cytochem assay.

Procathepsin L, sequence (P07711 whole entry): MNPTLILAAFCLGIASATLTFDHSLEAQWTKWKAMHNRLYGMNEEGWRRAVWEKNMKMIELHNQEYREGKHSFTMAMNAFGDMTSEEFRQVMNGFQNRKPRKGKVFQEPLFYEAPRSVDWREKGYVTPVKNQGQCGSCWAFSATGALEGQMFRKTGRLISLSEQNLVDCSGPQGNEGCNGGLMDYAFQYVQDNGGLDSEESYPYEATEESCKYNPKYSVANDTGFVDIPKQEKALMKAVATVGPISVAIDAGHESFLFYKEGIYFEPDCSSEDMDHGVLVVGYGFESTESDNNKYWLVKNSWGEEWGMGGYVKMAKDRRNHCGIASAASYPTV
Cathepsin S, sequence (P25774 whole entry): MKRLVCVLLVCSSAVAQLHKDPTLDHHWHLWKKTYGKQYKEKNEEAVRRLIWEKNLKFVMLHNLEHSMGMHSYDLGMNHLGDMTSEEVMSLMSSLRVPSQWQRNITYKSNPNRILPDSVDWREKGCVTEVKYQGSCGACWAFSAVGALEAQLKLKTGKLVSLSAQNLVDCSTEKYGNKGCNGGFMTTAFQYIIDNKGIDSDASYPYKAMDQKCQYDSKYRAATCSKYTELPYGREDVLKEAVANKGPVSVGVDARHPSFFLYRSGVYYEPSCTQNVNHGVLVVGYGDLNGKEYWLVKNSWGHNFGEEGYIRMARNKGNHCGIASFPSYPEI

Ki (Cathepsin K [1]) [nM]	clearance [2] [mL/min/kg]	half-life [4] [min]	bioavailability [5] [%]	Ki (Cathepsin S) [nM]	Ki (Cathepsin B) [nM]	Structure (SMILES)	further results
2				26		CC(C)C[C@H](NC(=O)OCc1ccccc1)C(=O)NC1CCCN(C(=O)[C@H](CC(C)C)NC(=O)OCc2ccccc2)CC1=O (stereo partly drawn)	Ki (Procathepsin L): 47 nM
2.3					> 1000	CC(C)C[C@H](NC(=O)OCc1ccccc1)C(=O)N1CC(=O)C(NC(=O)[C@@H](CC(C)C)NC(=O)OCc2ccccc2)C1 (stereo partly drawn)	
				890		CC(C)C[C@H](NC(=O)OCc1ccccc1)C(=O)NCC(=O)CNC(=O)[C@H](CC(C)C)NC(=O)OCc1ccccc1	
2.6					440	CC(C)C[C@H](NC(=O)OCc1ccccc1)C(=O)N1CCC(NC(=O)[C@@H](CC(C)C)NC(=O)OCc2ccccc2)C(=O)C1 (stereo partly drawn)	
15				97		CC(C)C[C@H](NC(=O)OCc1ccccc1)C(=O)N[C@@H]1CCCN(C(=O)[C@H](CC(C)C)NC(=O)OCc2ccccc2)CC1=O	Ki (Procathepsin L): 290 nM
30						CC(C)C[C@H](NC(=O)OCc1ccccc1)C(=O)N1CCCC(NC(=O)[C@@H](CC(C)C)NC(=O)OCc2ccccc2)C(=O)C1 (stereo partly drawn)	

More lines, now with the values behind:

Structure (SMILES)	Ki (Cathepsin K [1]) [nM]	clearance [2] [mL/min/kg]	half-life [4] [min]	bioavailability [5] [%]	Ki (Cathepsin S) [nM]	Ki (Cathepsin B) [nM]	further results
CC(C)C[C@H](NC(=O)c1cc2ccccc2o1)C(=O)NC1CCCN(S(=O)(=O)c2ccccn2)CC1O (stereo partly drawn)	> 1000						
CC(C)C[C@H](NC(=O)c1cc2ccccc2o1)C(=O)NCC(=O)CNS(=O)(=O)c1ccccn1	1.6	33.1	27	3.3			Vd [3]: 0.65 L/kg
CC(C)C[C@H](NC(=O)c1cc2ccccc2o1)C(=O)N[C@H]1CCCN(S(=O)(=O)c2ccccn2)CC1=O		49.2	29.8	42.1		500	Vd [6]: 1.86 L/kg; Ki (Procathepsin L): 2.2 nM; Ki (Cathepsin K [7]): 60 nM
CC(C)C[C@H](NC(=O)c1cc2ccccc2o1)C(=O)N[C@@H]1CCCN(S(=O)(=O)c2ccccn2)CC1=O		51.9	33.2	9.7			Vd [3]: 1.64 L/kg
CC(C)C[C@H](NC(=O)c1cc2ccccc2o1)C(=O)N[C@@H](C)C(=O)CNS(=O)(=O)c1ccccn1	7.5	32.5	33.2	3.2	20	59	Vd [6]: 0.71 L/kg
CC(C)C[C@H](NC(=O)c1cc2cc(OCCN3CCOCC3)ccc2o1)C(=O)N[C@@H]1CCCN(C(=O)Cc2cccc(-c3ccccn3)c2)CC1=O	4.7						
CC(C)C[C@H](NC(=O)c1cc2cc(OCCN3CCOCC3)ccc2o1)C(=O)N[C@H]1CCCN(C(=O)Cc2cccc(-c3ccccn3)c2)CC1=O	0.0048	39.7	338	2.1	14	100	Vd [6]: 1.29 L/kg; Ki (Procathepsin L): 0.49 nM; IC50 (Cathepsin K [8]): 30 nM; Ki (Cathepsin K [7]): 4.8 nM
CC(C)C[C@H](NC(=O)c1cc2cc(OCCN3CCOCC3)ccc2o1)C(=O)NC1CCCN(C(=O)Cc2cccc(-c3ccccn3)c2)CC1O (stereo partly drawn)	54						
CC(C)C[C@H](NC(=O)c1cc2ccccc2o1)C(=O)N[C@@H](C)C(=O)CN(C)S(=O)(=O)c1ccccn1	670	44.6	21.5	2.5			Vd [3]: 1.15 L/kg
